Compound activity as filed in PubChem BioAssay.
ALR H2O2 inh – human ALR oxidase inhibition via reduced H2O2. P55789. purified ALR, DTT oxidation, H2O2 HRP-luminol luminescence. inhibition, % (no concentration beside the values). 290,000 tested, 3.8% active. AID 485317;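 active = mean replicate inhibition above about 79%, with every replicate also reaching it, limit read from the data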
Arrestin-AP2 inh – human beta-arrestin and AP2 interaction inhibition; FITC-arrestin peptide / GST-AP2 beads, flow cytometry; AP2 beta2 appendage carries R879A mutation; inhibition, % at 10 µM; 340,000 tested, 0.31% active; AID 504490;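 active = inhibition above a set limit, near 3 SD of compounds lacking own fluorescence, cut at about 54% in these data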
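Material – AP2 appendage R879A on GSH beads · Buffer or medium – PBS with 0.05% Tween 20 and 0.1% BSA · Probe or stimulus – fluorescein-tagged arrestin peptide at 50 nM final · Incubation – compound with beads 12 min RT, then probe 1 h RT · Detection – high-throughput flow cytometry of beads, ex 488, em 535 nm · Evaluation – percent response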
NALP1 yeast inh – blocks the NALP1 inflammasome reconstituted in yeast. S. cerevisiae NALP1/ASC/caspase-1 growth, X-gal OD620, 72 h. inhibition, % at 10 µM. 280,000 tested, 0.61% active; in the data active = inhibition mostly above about 24%, no sharp cut-off; inactive = mostly below about 32%
Pemphigus Ab inh – blocks pemphigus antibody binding to human desmoglein-3. P32926. DSG3-coupled beads, scFv-anti-DSG3-GFP binding, flow cytometry; stronger effect = lower value. binding (percent of control), % at 10 µM. 310,000 tested, 0.48% active. AID 588358;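 active = binding more than 3 SD below its plate's average and above zero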;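 note: hits lower antibody fragment binding to DSG3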
Target sequence (P32926 whole entry, looked up, the tested form may be a part): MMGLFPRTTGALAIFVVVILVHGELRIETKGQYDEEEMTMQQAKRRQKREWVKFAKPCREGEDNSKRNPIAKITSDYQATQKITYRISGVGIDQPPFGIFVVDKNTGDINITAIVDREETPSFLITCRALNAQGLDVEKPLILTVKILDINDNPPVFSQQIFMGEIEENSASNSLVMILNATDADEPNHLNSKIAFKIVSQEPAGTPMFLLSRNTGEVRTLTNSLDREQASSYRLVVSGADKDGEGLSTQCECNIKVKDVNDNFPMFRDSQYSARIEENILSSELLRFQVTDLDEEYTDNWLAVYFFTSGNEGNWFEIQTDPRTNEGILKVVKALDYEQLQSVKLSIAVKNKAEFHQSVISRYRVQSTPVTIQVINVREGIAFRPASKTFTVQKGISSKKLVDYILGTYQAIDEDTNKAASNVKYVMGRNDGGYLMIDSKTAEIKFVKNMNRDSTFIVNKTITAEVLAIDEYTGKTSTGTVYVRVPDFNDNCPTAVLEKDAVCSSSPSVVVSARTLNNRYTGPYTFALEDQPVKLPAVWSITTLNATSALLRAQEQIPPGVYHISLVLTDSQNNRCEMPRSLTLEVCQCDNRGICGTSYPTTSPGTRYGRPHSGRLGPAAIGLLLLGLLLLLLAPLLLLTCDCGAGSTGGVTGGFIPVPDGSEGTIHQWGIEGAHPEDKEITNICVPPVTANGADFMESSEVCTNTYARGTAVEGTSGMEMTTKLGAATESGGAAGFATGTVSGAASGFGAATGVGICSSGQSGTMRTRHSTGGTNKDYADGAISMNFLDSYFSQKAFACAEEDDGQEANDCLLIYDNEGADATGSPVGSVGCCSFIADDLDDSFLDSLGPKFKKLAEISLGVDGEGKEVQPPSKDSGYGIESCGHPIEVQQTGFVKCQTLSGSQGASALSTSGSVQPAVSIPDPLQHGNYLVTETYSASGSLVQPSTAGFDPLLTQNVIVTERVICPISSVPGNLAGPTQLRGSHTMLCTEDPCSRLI
PolyA inhibitor – yeast polyadenylation inhibition. S. cerevisiae SKY197-pL101 polyadenylation reporter, beta-gal luminescence; efflux-impaired pdr1/pdr3 knockout yeast; score 100 = 6 SD above DMSO. activity score, % at 12 µM. 300,000 tested, 0.02% active;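 active = lowest replicate activity score at least 50, where 100 means six control SD above control mean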;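 note: yeast exposed to compound for 9 h at 30 °C; higher score means more reporter readthrough which indicates perturbed polyadenylation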
NALP3 yeast inh – inhibitors of NALP3 inflammasome in yeast; Yeast reconstituted NLRP3/ASC/caspase-1, beta-gal luminescence, 24 h; inhibition, % at 10 µM; 330,000 tested, 0.39% active; AID 2825;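 active = inhibition of 50% or more; inactive = inhibition below 50%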
Arr AP2 CP1 – inhibitors of human beta-arrestin and AP2 interaction | shares compounds with Arrestin-AP2 inh | GST-AP2 beads, FITC arrestin peptide binding, flow cytometry; GST-fused beta2-adaptin appendage, R879A mutant | inhibition, % at 10 µM | 1,300 tested, 2% active;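 active = inhibition above a set limit, roughly 3 SD of non-fluorescent compound noise, cut at about 38% in these data; inactive = inhibition at or below that limit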;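 note: loss of bead fluorescence from 50 nM FITC arrestin peptide bound to appendage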
GST-FITC bead – disrupts GST binding to glutathione beads, arrestin-AP2 artifact. shares compounds with Arrestin-AP2 inh. GST-fluorescein binding to GSH beads, fluorescence, counter-screen. inhibition, % at 10 µM. 1,300 tested, 2% active. AID 588338;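 active = inhibition above 50%, about 3 SD of the inhibition seen with non-fluorescent compounds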;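 note: fluorescein maleimide labelled GST captured on 4 micron glutathione beads; higher means more loss of bead fluorescence from quenching or blocked binding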
Numbers stand for hits; i = inactive; ? = inconclusive; nt = no result shown. Rows were chosen to be rich in hits. Some 4.6% of all compounds tested hit in one or more screens of this group.

SMILES	ALR H2O2 inh	Arrestin-AP2 inh	NALP1 yeast inh	Pemphigus Ab inh	PolyA inhibitor	NALP3 yeast inh	Arr AP2 CP1	GST-FITC bead
Cc1n[nH]c(=O)c2c(NC(=O)CSc3ccc(F)cc3)oc(C)c12	nt	i	nt	i	i	i	nt	nt
O=C(NCCc1cccc(C(F)(F)F)c1)C1CCC(=O)N(CCc2cccc(F)c2)C1 (stereo unspecified)	i	i	i	i	i	i	nt	nt
Cc1cc(NS(=O)(=O)c2ccccc2)c([N+](=O)[O-])cc1C	i	62	i	i	i	i	i	i
CC1Cc2ccccc2N1S(=O)(=O)c1cccc(C(=O)NC2CC2)c1 (stereo unspecified)	i	89	i	i	i	i	i	i
COCCNCc1ccccc1[N+](=O)[O-]	i	i	nt	i	nt	i	nt	nt
O=C(NCc1cccc(F)c1)C1CCC(=O)N(CCc2cccc(F)c2)C1 (stereo unspecified)	i	i	i	i	i	i	i	nt
CCc1ccc(C(=O)COC(=O)c2cc([N+](=O)[O-])ccc2NCCO)cc1	i	57	i	i	i	i	i	i
Cn1c(SCc2nc3ccccc3n2CCO)nc2ccccc21	i	i	i	nt	i	i	nt	nt
CCOc1cccc(-c2cc(=O)[nH][nH]2)c1	i	74	i	i	i	i	i	i
Cc1ccc(C2C3=C(CC(C)(C)CC3=O)Nc3onc(C)c32)cc1 (stereo unspecified)	nt	i	i	i	i	i	nt	nt
CCC(C)[C@H](N)c1nnc(SCC(=O)Nc2cccc(Cl)c2)o1 (stereo partly specified)	i	i	i	i	i	i	nt	nt
CN(C)c1cc2c(cc1NC(=O)c1ccccc1Cl)n(C)c(=O)n2C	i	i	i	i	i	i	i	i
COc1ccc(C2Nc3ccccc3C(=O)N2NS(C)(=O)=O)cc1OC (stereo unspecified)	i	71	i	i	i	i	i	i
O=[N+]([O-])c1cc(Br)ccc1NS(=O)(=O)c1ccccc1	nt	i	nt	i	nt	nt	nt	nt
O=C(NCc1nnc2c(C(F)(F)F)cc(Cl)cn12)c1cccs1	i	56	i	i	i	i	i	i
COc1cc(-c2c(NC(=O)c3ccco3)oc3ccccc3c2=O)cc(OC)c1OC	nt	i	i	i	i	i	nt	nt
O=C(O)c1cc(N/N=C/c2ccncc2)ccc1Cl	i	i	i	i	i	i	nt	nt
CCc1ccc(N2CC(C(=O)OCc3csc(CC(=O)Nc4ccccc4C)n3)CC2=O)cc1 (stereo unspecified)	i	62	nt	i	nt	i	i	i
COc1cccc(CNc2ccc3[nH]c(=O)[nH]c3c2)c1OCc1ccc(F)cc1	?	55	i	i	i	i	i	i
Cc1ccc(NC(=O)COC(=O)C2CSC3(C)CCC(=O)N23)cc1S(=O)(=O)N1CCOCC1 (stereo unspecified)	nt	63.5	i	i	i	i	i	i
CC(=O)CC(=O)Nc1ccccc1NC(C)=O	i	i	i	i	i	i	i	i
COc1ccc(Cl)cc1NC(=O)CC(C)=O	i	i	i	i	i	i	i	i
Cc1cccnc1NC(=O)CN1C(=O)c2ccccc2S1(=O)=O	i	i	nt	i	i	i	nt	nt
CCOc1ccccc1C(=O)Nc1cc2c(cc1N1CCCC1)n(CC)c(=O)n2CC	99	i	i	i	i	i	i	i
CCCS(=O)(=O)N1CCCC(C(=O)NCC2CCCO2)C1 (stereo unspecified)	i	80	i	i	i	i	i	i
SMILES	ALR H2O2 inh	Arrestin-AP2 inh	NALP1 yeast inh	Pemphigus Ab inh	PolyA inhibitor	NALP3 yeast inh	Arr AP2 CP1	GST-FITC bead
Cn1c(=O)n(C)c2cc(N3CCOCC3)c(NC(=O)c3cccc(Cl)c3)cc21	i	i	i	i	i	i	i	i
CC(C)C[C@H]1CN=C(Nc2ccccc2)N1CC1CCC(C(C)(C)C)CC1 (stereo partly specified)	i	i	nt	i	nt	i	nt	nt
CC(C)CCSc1nc2[nH]ncc2c(=O)[nH]1	i	59	i	i	i	i	i	i
Cc1c(C(=O)N/N=C/c2ccc(N(C)C)cc2)[nH]c2ccc(Cl)cc12	i	90.2	i	i	i	i	i	i
COc1ccc(NCc2nnc(SCC(=O)Nc3ccccc3OC)o2)cc1	i	i	i	i	i	i	nt	nt
Cc1ccc(S(=O)(=O)c2c(C)cc(C)nc2N2CCCCC2)cc1	nt	70	i	i	i	nt	i	i
O=C(Nc1cc(C(F)(F)F)ccc1N1CCOCC1)C1=COCCO1	i	54.9	nt	i	i	i	i	i
COc1ccc(OC)c(NC(=O)c2ccc(CN(c3cc(Cl)ccc3C)S(=O)(=O)c3ccccc3)cc2)c1	i	82	i	i	i	i	i	i
CCOc1ccc(NC(=O)CSc2nccn2Cc2ccco2)cc1	i	i	i	i	i	i	nt	nt
COc1ccc(CCNC(=O)c2c(C)nn(-c3ccccc3)c2Cl)cc1OC	i	i	i	i	i	i	nt	nt
COc1ccc(OC)c(NC(=O)CN(c2ccc(C)cc2)S(=O)(=O)c2c(C)noc2C)c1	i	i	i	i	i	i	nt	nt
COc1ccc(N2CCN(C(=O)CCCC(=O)c3ccccc3)CC2)cc1	i	i	i	i	i	i	nt	nt
CCC/C(O)=C1\C(=O)CCCC1=NCCc1c(C)[nH]c2ccc(C)cc12	i	i	nt	i	i	i	nt	nt
Cc1nnc(SCC(=O)NCc2ccco2)[nH]c1=O	i	i	i	i	i	i	nt	nt
CNC(=S)N1CCC(NC(=O)C23CC4CC(CC(C4)C2)C3)CC1	i	56	i	i	i	i	i	i
CC/C(=N\N=C1\SC(C)C(=O)N1Cc1ccco1)c1ccccc1 (stereo unspecified)	i	59.3	i	i	i	i	i	i
CSc1nsc(SCC(=O)Nc2ccccn2)n1	i	i	i	i	i	i	nt	nt
O=S(=O)(/C=C/C=C/S(=O)(=O)c1ccccc1)c1ccccc1	nt	i	nt	i	nt	nt	nt	nt
N#Cc1ccc(CSc2ccccn2)c(Cl)c1	nt	63.2	i	i	i	i	i	i
Cn1c(=O)n(C)c2cc(N3CCOCC3)c(NC(=O)c3ccc(F)cc3)cc21	i	i	i	i	i	i	i	i
Cc1ccn2cc(-c3ccc(Br)cc3)nc2c1	nt	i	i	i	i	i	nt	nt
Cc1cc(Br)ccc1OCCNCc1ccccc1	i	56	29	i	i	i	i	i
Cc1cnc(C(=O)OCC(=O)N2c3ccccc3CC2C)cn1 (stereo unspecified)	i	55.2	i	i	i	i	i	i
